Here are results for 2 compounds from ChEMBL document CHEMBL1255395, “Laninamivir prodrug CS-8958, a long-acting neuraminidase inhibitor, shows superior anti-influenza virus activity after a single administration” (Antimicrob Agents Chemother, 2010).

Each structure is given as a SMILES string. The source made the active and inactive calls. No cut-off for these calls is given here.

Data set [1] has as its system Influenza A virus. Description: Antimicrobial activity against Influenza A virus (A/Puerto Rico/8/34(H1N1)) infected in BALB/c mouse assessed as increase in mouse survival at 0.71 mg/kg, itn administered for 7 days before infection. It counts as functional, organism-based. Also noted: dose 0.71 mg/kg. Conditions: A/Puerto Rico/8/1934(H1N1).
Data set [2] concerns Influenza A virus. Description: Antimicrobial activity against Influenza A virus (A/Puerto Rico/8/34(H1N1)) infected in BALB/c mouse assessed as increase in mouse survival at 0.17 mg/kg, itn for 7 days post infection. In kind it is functional, organism-based. Also noted: dose 0.17 mg/kg. The conditions noted are these: A/Puerto Rico/8/1934(H1N1).
Data set [3] deals with Influenza B virus. Kind of data set: Antimicrobial activity against Influenza B virus (B/Malaysia/2506/2004) infected itn dosed Mustela putorius furo assessed as nasal viral titer treated after 4 hrs post infection measured after 3 days. It counts as functional, organism-based. The essentials:
(§1)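 Ferrets (600–800 g), seronegative by hemagglutination inhibition, anaesthetized with ketamine/xylazine and infected with B/Malaysia/2506/2004, 1,000 PFU/100 μl. From 4 hpi they received either a single intranasal dose (saline, 0.05 or 0.5 μmol/kg) or 25 mg/kg oral twice daily. Nasal wash titers measured by MDCK plaque assay on days 1, 2 and 3, log10 PFU/ml (n = 5). Undetectable samples entered at the lower limit of detection.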

Data set [4] concerns Influenza A virus. Description: Antimicrobial activity against Influenza A virus (A/Puerto Rico/8/34(H1N1)) infected in BALB/c mouse assessed as reduction in viral titer in lung at 0.24 mg/kg, itn administered 11 hrs post infection measured after 59 hrs post infection. It counts as functional, organism-based. The conditions noted are these: A/Puerto Rico/8/1934(H1N1). Details: dose 0.24 mg/kg. The essentials: (§2)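 BALB/c mice infected intranasally with A/PR/8/34 at 30 PFU. Intranasal dosing at 0.5 μmol/kg began at 11 hpi, either repeated twice daily or given once followed by twice-daily saline. Lungs (n = 3) were taken at 35, 59 and 83 hpi and homogenized. Titers were measured by MDCK plaque assay as log10 PFU/lungs. Two-way ANOVA and Dunnett test were applied.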

Data set [5] relates to Influenza A virus. Kind of data set: Antimicrobial activity against Influenza A virus (A/Puerto Rico/8/34(H1N1)) infected in BALB/c mouse assessed as reduction in viral titer in lung at 0.080 mg/kg, itn after 11 hrs post infection. In kind it is functional, organism-based. Details: dose 0.08 mg/kg. Conditions: A/Puerto Rico/8/1934(H1N1), TDE = time-dependent effect. The gist of the method: (§3)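 BALB/c mice infected intranasally with A/PR/8/34 at 30 PFU. Oral drug was given twice daily from 11 hpi with intranasal saline at 11 hpi, or a single intranasal dose at 11 hpi with oral saline on the same schedule. Lungs (n = 3) were harvested at 35, 59 and 83 hpi. Titers were measured by MDCK plaque assay, log10 PFU/lungs.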

Data set [6] has as its system Influenza A virus. Kind of data set: Antimicrobial activity against Influenza A virus (A/Puerto Rico/8/34(H1N1)) infected in BALB/c mouse assessed as increase in mouse survival at 0.17 mg/kg, itn for 1 day post infection. Details: dose 0.17 mg/kg. It counts as functional, organism-based. Conditions: A/Puerto Rico/8/1934(H1N1).
Data set [7] relates to Influenza A virus. Kind of data set: Antimicrobial activity against Influenza A virus (A/Puerto Rico/8/34(H1N1)) infected in BALB/c mouse assessed as increase in mouse survival at 0.37 mg/kg, itn administered for 7 days before infection. It counts as functional, organism-based. Also noted: dose 0.37 mg/kg. The conditions noted are these: A/Puerto Rico/8/1934(H1N1). The gist of the method:
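Single intranasal dose in saline (50 μl) given to anesthetized female BALB/c mice 7 days before intranasal infection with A/PR/8/34 at 500 PFU, n = 12. Survival was checked daily to day 20. Groups were compared with saline controls by Kaplan-Meier and log-rank test, with Bonferroni adjustment where needed.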

Data set [8] concerns Influenza A virus. Kind of data set: Antimicrobial activity against Influenza A virus (A/Puerto Rico/8/34(H1N1)) infected in BALB/c mouse assessed as increase in mouse survival at 0.17 mg/kg, itn for 4 days post infection. It counts as functional, organism-based. Conditions: A/Puerto Rico/8/1934(H1N1). Also noted: dose 0.17 mg/kg.
Data set [9] has as its system Influenza A virus. Description: Antimicrobial activity against oseltamivir-sensitive influenza A virus (A/Yokohama/67/2006 (H1N1)) clone 1 infected in BALB/c mouse assessed as reduction in viral titer in lung at 0.080 mg/kg, itn administered 13 hrs post infection measured after 37 hrs post infection. Also noted: dose 0.08 mg/kg. It counts as functional, organism-based. The essentials:
(§4)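 Female BALB/c mice infected intranasally with A/Yokohama/67/2006 clone 1. From 13 hpi they received either a single intranasal dose (0.057 or 0.17 μmol/kg) or 1.0 or 10 mg/kg oral twice daily. Lung titers measured at 37, 61 and 85 hpi by MDCK plaque assay, log10 PFU/lungs (n = 3). Detection limit 2.4.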

Data set [10] relates to Influenza B virus. Description: Antimicrobial activity against Influenza B virus (B/Hong Kong/05/1972) infected in BALB/c mouse assessed as increase in mouse survival at 0.23 mg/kg, itn administered for 7 days before infection. It counts as functional, organism-based. Details: dose 0.23 mg/kg.
In data set [11] the test system is Influenza B virus. Description: Antimicrobial activity against Influenza B virus (B/Hong Kong/05/1972) infected in BALB/c mouse assessed as increase in mouse survival at 0.71 mg/kg, itn administered for 7 days before infection. Details: dose 0.71 mg/kg. It counts as functional, organism-based.
Data set [12] has as its system Influenza B virus. Description: Antimicrobial activity against Influenza B virus (B/Hong Kong/05/1972)infected in BALB/c mouse assessed as increase in mouse survival at 0.076 mg/kg, itn administered for 7 days before infection. Details: dose 0.076 mg/kg. In kind it is functional, organism-based.
Data set [13] has as its system Influenza B virus. Kind of data set: Antimicrobial activity against Influenza B virus (B/Malaysia/2506/2004) infected itn dosed Mustela putorius furo assessed as nasal viral titer treated after 4 hrs post infection measured after 1 day. It counts as functional, organism-based. The gist of the method: as §1
In data set [14] the test system is Influenza A virus. Kind of data set: Antimicrobial activity against Influenza A virus (A/Puerto Rico/8/34(H1N1)) infected in BALB/c mouse assessed as increase in mouse survival at 0.085 mg/kg, itn administered for 7 days before infection. It counts as functional, organism-based. Conditions: A/Puerto Rico/8/1934(H1N1). Also noted: dose 0.085 mg/kg.
Data set [15] relates to Influenza A virus. Description: Antimicrobial activity against Influenza A virus (A/Puerto Rico/8/34(H1N1)) infected in BALB/c mouse assessed as increase in mouse survival at 0.017 mg/kg, itn administered 11 hrs post infection for 5 days […] infection measured on day 20. It counts as functional, A/Puerto Rico/8/1934(H1N1). The gist of the method: (§5)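 Female BALB/c mice (5–6 weeks) infected intranasally with A/PR/8/34 at 100 PFU, n = 10 per group. Each mouse got one intranasal dose at 11 hpi plus oral doses twice daily from 11 hpi to 120 hpi. Drug went by one route and saline by the other, all in saline vehicle. Survival was followed daily to day 20 and analysed by Kaplan-Meier with a log-rank test against the saline group.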

The test system of data set [16] is Influenza A virus. Kind of data set: Antimicrobial activity against Influenza A virus (A/Puerto Rico/8/34(H1N1)) infected in BALB/c mouse assessed as increase in mouse survival at 0.76 mg/kg, itn administered for 7 days before infection. It counts as functional, organism-based. Also noted: dose 0.76 mg/kg. Conditions: A/Puerto Rico/8/1934(H1N1).
The subject of data set [17] is Influenza A virus. Kind of data set: Antimicrobial activity against Influenza A virus (A/Puerto Rico/8/34(H1N1)) infected in BALB/c mouse assessed as reduction in viral titer in lung at 0.027 mg/kg, itn after 11 hrs post infection. Conditions: A/Puerto Rico/8/1934(H1N1), TDE = time-dependent effect. Also noted: dose 0.027 mg/kg. It counts as functional, organism-based. The gist of the method: as §3

Data set [18] concerns Influenza A virus. Kind of data set: Antimicrobial activity against Influenza A virus (A/Puerto Rico/8/34(H1N1)) infected in BALB/c mouse assessed as increase in mouse survival at 0.095 mg/kg, itn administered for 7 days before infection. In kind it is functional, organism-based. Also noted: dose 0.095 mg/kg. Conditions: A/Puerto Rico/8/1934(H1N1).
The test system of data set [19] is Influenza A virus. Kind of data set: Antimicrobial activity against Influenza A virus (A/Puerto Rico/8/34(H1N1)) infected in BALB/c mouse assessed as increase in mouse survival at 0.25 mg/kg, itn administered for 7 days before infection. Details: dose 0.25 mg/kg. Conditions: A/Puerto Rico/8/1934(H1N1). It counts as functional, organism-based.
The test system of data set [20] is Influenza A virus. Description: Antimicrobial activity against oseltamivir-sensitive influenza A virus (A/Yokohama/67/2006 (H1N1)) clone 1 infected in BALB/c mouse assessed as reduction in viral titer in lung at 0.080 mg/kg, itn administered 13 hrs post infection measured after 61 hrs post infection. Also noted: dose 0.08 mg/kg. In kind it is functional, organism-based. The essentials:
as §4

Data set [21] concerns Influenza A virus. Kind of data set: Antimicrobial activity against Influenza A virus (A/Puerto Rico/8/34(H1N1)) infected in BALB/c mouse assessed as increase in mouse survival at 0.017 mg/kg, itn administered 11 hrs post infection for 5 days […] infection. It counts as functional, organism-based. Also noted: dose 0.017 mg/kg. The conditions noted are these: A/Puerto Rico/8/1934(H1N1). The gist of the method: as §5

For data set [22], the system named is Influenza A virus. Description: Antimicrobial activity against Influenza A virus (A/Puerto Rico/8/34(H1N1)) infected in BALB/c mouse assessed as increase in mouse survival at 0.17 mg/kg, itn for 12 hrs post infection. It counts as functional, organism-based. Details: dose 0.17 mg/kg. Conditions: A/Puerto Rico/8/1934(H1N1).
Data set [23] concerns Influenza A virus. Kind of data set: Antimicrobial activity against Influenza A virus (A/Puerto Rico/8/34(H1N1)) infected in BALB/c mouse assessed as reduction in viral titer in lung at 0.24 mg/kg, itn administered 11 hrs post infection measured after 35 hrs post infection. In kind it is functional, organism-based. Details: dose 0.24 mg/kg. Conditions: A/Puerto Rico/8/1934(H1N1). The gist of the method:
as §2

Data set [24] concerns Influenza A virus. Description: Antimicrobial activity against Influenza A virus (A/Puerto Rico/8/34(H1N1)) infected in BALB/c mouse assessed as reduction in viral titer in lung at 0.24 mg/kg, itn administered 11 hrs post infection measured after 83 hrs post infection. Details: dose 0.24 mg/kg. It counts as functional, organism-based. Conditions: A/Puerto Rico/8/1934(H1N1). The essentials: as §2

Data set [25] concerns Influenza B virus. Description: Antimicrobial activity against Influenza B virus (B/Hong Kong/05/1972) infected in BALB/c mouse assessed as increase in mouse survival at 0.23 mg/kg, itn administered for 7 days before infection measured at day 20. In kind it is functional.
Data set [26] relates to Influenza B virus. Description: Antimicrobial activity against Influenza B virus (B/Malaysia/2506/2004) infected itn dosed Mustela putorius furo assessed as nasal viral titer treated after 4 hrs post infection measured after 2 days. In kind it is functional, organism-based. The gist of the method:
as §1

Data set [27] deals with Influenza A virus. Kind of data set: Antimicrobial activity against Influenza A virus (A/Puerto Rico/8/34(H1N1)) infected in BALB/c mouse assessed as increase in mouse survival at 0.18 mg/kg, itn administered for 7 days before infection. Also noted: dose 0.18 mg/kg. In kind it is functional, organism-based. Conditions: A/Puerto Rico/8/1934(H1N1).
In data set [28] the test system is Influenza A virus. Description: Antimicrobial activity against oseltamivir-sensitive influenza A virus (A/Yokohama/67/2006 (H1N1)) clone 1 infected in BALB/c mouse assessed as reduction in viral titer in lung at 0.080 mg/kg, itn administered post 13 hrs infection measured after 85 hrs post infection. In kind it is functional, organism-based. Details: dose 0.08 mg/kg. The essentials: as §4

The nature of data set [29]: Half life in human. In kind it is ADME, organism-based. The conditions noted are these: in vivo.

Turning to `CCCCCCCC(=O)OC[C@@H](O)[C@@H](OC)[C@@H]1OC(C(=O)O)=C[C@H](NC(=N)N)[C@H]1NC(C)=O` [LANINAMIVIR OCTANOATE], the outcome in the data set with Influenza A virus [1], in the data set on Influenza A virus [2], in the data set with Influenza A virus [4], in the data set with Influenza A virus [6], in the data set on Influenza A virus [7] and in the data set with Influenza A virus [8] was Active. For the same compound, the result in the data set on Influenza A virus [9], with Influenza B virus [10], in the data set with Influenza B virus [11], with Influenza B virus [12], in the data set with Influenza A virus [14] and in the data set with Influenza A virus [16] was Active. Also, the outcome with Influenza A virus [18], with Influenza A virus [19], in the data set on Influenza A virus [20], with Influenza A virus [21], in the data set on Influenza A virus [22] and with Influenza A virus [23] was Active. For the same compound, the outcome in the data set on Influenza A virus [24], in the data set on Influenza A virus [27] and in the data set on Influenza A virus [28] was Active. In addition, the Activity entry was “Dose-dependent effect” in the data set on Influenza B virus [3]; “tde” in the data set with Influenza A virus [5]; “Dose-dependent effect” in the data set on Influenza B virus [13]; 30% in the data set on Influenza A virus [15]; “tde” with Influenza A virus [17]; 82% in the data set with Influenza B virus [25]. The Activity entry in the data set on Influenza B virus [26] is “Dose-dependent effect”.

For orientation: half-life means how long it takes for the measured level to halve. Low readings indicate rapid decline, high ones slow decline. `CC(=O)N[C@H]1[C@H]([C@H](O)[C@H](O)CO)OC(C(=O)O)=C[C@@H]1N=C(N)N` [ZANAMIVIR]: the half-life in [29] is 2.8 h.
